# According to publication PMC4324418 (ACS Chemical Neuroscience, 2014):
# Marks after values point to notes of the source that are not given here.
# What was measured:
# wild-type mice [1] = assay: Touchscreen pairwise visual discrimination task, wild-type mice; assay type: in vivo, mouse
# Procedure, shortened: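 Mice aged 8–11 weeks were held at ~85% free-feeding weight, with water freely available. They were trained on touchscreen nosepoke discrimination (60 trials or 60 min) to ≥85% accuracy on 3 consecutive days. Next day: vehicle (10% Tween 80 IP) or test compound (3–30 mg/kg IP) 60 min pre-test, then saline or MK-801 (0.1–0.3 mg/kg IP) 30 min later. Mice were retested drug-free 24 h later. Analysis: ANOVA with Bonferroni tests.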
# rats = assay: Amphetamine-induced hyperlocomotion in rats; assay type: in vivo; settings: rat, amphetamine 0.75 mg/kg SC
# [2] = Amphetamine-induced hyperlocomotion in rats; assay type: in vivo; settings: Sprague-Dawley, rat, brain, po
# M4 KO mice [3] = assay: MK-801-induced hyperlocomotion in M4 KO mice; assay type: in vivo, mouse
# Procedure, shortened: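 Wild-type and M4 KO mice were habituated 90 min in a photobeam open field. They then received vehicle (10% Tween 80 IP), followed 30 min later by saline or MK-801 IP, and activity was recorded for 120 min. Distance traveled was binned per 5 min. Totals covered t = 120 to 240 min and were analyzed by ANOVA with Bonferroni post hoc tests.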
# [4] = Biotransformation in cryopreserved rat hepatocytes; assay type: in vitro ADME; settings: male, Sprague–Dawley rat (data not shown)
# rat M4 receptor = target: T1, rat M4 receptor (Rattus norvegicus, UniProt P08485); assay: Progressive fold-shift of ACh concentration-response curve; assay type: cell-based; settings: operational model of allosterism
# T1 sequence (P08485 1-478): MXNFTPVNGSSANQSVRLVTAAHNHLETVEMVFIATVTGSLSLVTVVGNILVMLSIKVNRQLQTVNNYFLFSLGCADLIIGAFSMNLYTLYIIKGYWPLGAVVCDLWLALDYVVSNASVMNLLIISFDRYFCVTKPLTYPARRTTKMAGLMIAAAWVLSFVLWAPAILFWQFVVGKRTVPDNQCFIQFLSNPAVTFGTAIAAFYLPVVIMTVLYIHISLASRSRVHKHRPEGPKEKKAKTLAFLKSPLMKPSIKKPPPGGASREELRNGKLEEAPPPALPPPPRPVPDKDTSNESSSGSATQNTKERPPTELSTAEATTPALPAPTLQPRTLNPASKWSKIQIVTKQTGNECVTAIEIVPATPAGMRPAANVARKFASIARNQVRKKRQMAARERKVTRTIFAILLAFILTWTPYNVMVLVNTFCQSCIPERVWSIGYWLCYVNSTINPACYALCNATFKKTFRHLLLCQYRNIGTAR
# in vivo = settings: male, Sprague-Dawley, rat, po, 3 mg/kg, Tmax,p
# [5] = tested on: 57 GPCRs, ion channels, and transporters; assay: Ricerca lead profiling screen, radioligand binding panel; settings: 10 μM
# wild-type mice [6] = assay type: in vivo, mouse; settings: data not shown
# Procedure, shortened: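 Wild-type mice received vehicle (10% Tween 80, IP) or test compound (30 mg/kg IP). Thirty minutes later they received saline (IP) or MK-801 (0.3 mg/kg IP).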
# human M5 receptor = assay: Calcium mobilization, selectivity; assay type: cell-based
# Procedure, shortened: (§1)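 Cells were seeded at 15000/well in DMEM with 10% dialyzed FBS, 20 mM HEPES and 1 mM pyruvate, then cultured overnight at 37 °C/5% CO2. M2 and M4 lines were cotransfected with Gqi5. Cells were loaded with 1 μM Fluo-4AM (HBSS, 20 mM HEPES, 2.5 mM probenecid, pH 7.4) for 50 min at 37 °C. ACh was added 140 s after test compound. Calcium signal was expressed as % of the 10 μM ACh maximum.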
# rat M1 receptor = assay: Calcium mobilization, selectivity; assay type: cell-based
# Procedure, shortened: as §1
# [7] = Mouse plasma protein binding; assay type: in vitro ADME
# wild-type mice [8] = assay: MK-801-induced locomotor and nonlocomotor open field behaviors; assay type: in vivo, mouse
# Procedure, shortened: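 After 90 min open-field habituation, mice received vehicle (10% Tween 80 IP) or test compound (3–30 mg/kg IP). Saline or MK-801 (0.3 mg/kg IP) followed 30 min later. Over the next 120 min, ambulatory episodes, vertical counts, stereotypic counts and resting time were scored. Groups were 7–13 mice; ANOVA with Bonferroni tests.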
# M4 KO mice [9] = assay: Amphetamine-induced hyperlocomotion in M4 KO mice; assay type: in vivo, mouse
# [10] = Amphetamine-induced hyperlocomotion in M4 KO mice; assay type: in vivo, mouse; settings: mouse, brain, ip, 10 mg/kg, 10 mg/kg IP
# wild-type mice [11] = assay: Contextual fear conditioning, four-shock, MK-801-induced deficit; assay type: in vivo, mouse
# Procedure, shortened: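 Subjects were wild-type and M4 KO mice, 8–11 weeks old, handled for 3 days and saline-injected 1 day before conditioning. Vehicle (10% Tween 80 in water, IP) or test compound (3–10 mg/kg IP) was given 30 min before saline or MK-801 (0.1–0.3 mg/kg IP). Mice entered the chamber 30 min later for a four-shock conditioning trial. Percent freezing was scored 24 h later, drug-free.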
# [12] = VU0467154 3.0 mg/kg IP + MK-801 0.30 mg/kg IP
# [13] = VU0467154 3.0 mg/kg IP + vehicle
# [14] = VU0467154 5.6 mg/kg IP + MK-801 0.30 mg/kg IP
# [15] = VU0467154 5.6 mg/kg IP + vehicle
# [16] = VU0467154 10.0 mg/kg IP + MK-801 0.30 mg/kg IP
# [17] = VU0467154 10.0 mg/kg IP + vehicle
# [18] = VU0467154 30.0 mg/kg IP + vehicle
smiles,measurement,setting,value
"Cc1nnc2sc(C(=O)NCc3ccc(S(=O)(=O)C(F)(F)F)cc3)c(N)c2c1C [VU0467154, 5-amino-3,4-dimethyl-N-(4-((trifluoromethyl)sulfonyl)benzyl)thieno[2,3-c]pyridazine-6-carboxamide]",animals that did not complete all 60 trials in the 60 min session,wild-type mice [1]; 3 mg/kg VU0467154 in combination with 0.3 mg/kg MK-801,14%
same,animals that did not complete all 60 trials in the 60 min session,wild-type mice [1]; 10 mg/kg VU0467154 alone,25%
same,animals that did not complete all 60 trials in the 60 min session,wild-type mice [1]; 30 mg/kg VU0467154 alone,33%
same,correct reward collection latency,wild-type mice [1]; [12],3.34 ± 2.06 s
same,correct touch latency,wild-type mice [1]; [12],18.14 ± 14.17 s
same,time to complete 60 trials,wild-type mice [1]; [12],1239 ± 397.7 ^d s
same,correct reward collection latency,wild-type mice [1]; [13],1.13 ± 0.07 s
same,correct touch latency,wild-type mice [1]; [13],2.01 ± 0.16 s
same,time to complete 60 trials,wild-type mice [1]; [13],1061 ± 130.2 s
same,correct reward collection latency,wild-type mice [1]; [14],1.23 ± 0.08 s
same,correct touch latency,wild-type mice [1]; [14],4.10 ± 0.63 s
same,time to complete 60 trials,wild-type mice [1]; [14],856 ± 58.4 s
same,correct reward collection latency,wild-type mice [1]; [15],2.09 ± 0.50 s
same,correct touch latency,wild-type mice [1]; [15],2.24 ± 0.36 s
same,time to complete 60 trials,wild-type mice [1]; [15],1256 ± 211.5 s
same,correct reward collection latency,wild-type mice [1]; [16],1.33 ± 0.08 s
same,correct touch latency,wild-type mice [1]; [16],6.39 ± 1.11 s
same,time to complete 60 trials,wild-type mice [1]; [16],1017 ± 89.1 s
same,correct reward collection latency,wild-type mice [1]; [17],9.24 ± 6.71 s
same,correct touch latency,wild-type mice [1]; [17],18.58 ± 8.50 s
same,time to complete 60 trials,wild-type mice [1]; [17],2171 ± 424.8 ^b s
same,correct reward collection latency,wild-type mice [1]; [18],2.82 ± 0.71 s
same,correct touch latency,wild-type mice [1]; [18],20.89 ± 4.17 s
same,time to complete 60 trials,wild-type mice [1]; [18],2557 ± 397.1 ^c s
same,mean reversal of AHL,rats; PO 1 mg/kg,21%
same,mean reversal of AHL,rats; PO 3 mg/kg,33%
same,mean reversal of AHL,rats; PO 10 mg/kg,46%
same,mean reversal of AHL,rats; PO 30 mg/kg,53%
same,mean reversal of AHL,rats; PO 56.6 mg/kg,42%
same,concentration at 1.5 h,"[2]; 3 mg/kg, mean Cbrain, PO 3 mg/kg, at 1.5 h postadministration",750 nM
same,concentration at 1.5 h,"[2]; 3 mg/kg, mean Cbrain,u, PO 3 mg/kg, 1.5 h, in vitro rat fubrain 0.067",50 nM
same,concentration at 1.5 h,"[2]; 10 mg/kg, mean Cbrain, PO 10 mg/kg, at 1.5 h postadministration",1100 nM
same,concentration at 1.5 h,"[2]; 10 mg/kg, mean Cbrain,u, PO 10 mg/kg, 1.5 h, in vitro rat fubrain 0.067",74 nM
same,concentration at 1.5 h,"[2]; 30 mg/kg, mean Cbrain,u, PO 30 mg/kg, 1.5 h, in vitro rat fubrain 0.067",94 nM
same,concentration at 1.5 h,"[2]; 56.6 mg/kg, mean Cbrain,u, PO 56.6 mg/kg, 1.5 h, in vitro rat fubrain 0.067",94 nM
same,effect on MK-801-induced hyperlocomotion,M4 KO mice [3],had no effect on the time course of MK-801-induced hyperlocomotion
same,turnover in hepatocytes,[4],low turnover
same,efficacy cooperativity factor (log β),rat M4 receptor,0.91
same,efficacy cooperativity factor β,rat M4 receptor,8.17
same,Tmax,in vivo,~3 h
same,displacement of the radioligand,[5]; all targets included in this panel,≤ 30%
same,displacement of the radioligand,[5]; majority of targets,≤ 20%
same,serotonin utilization in the NAS and CP,wild-type mice [6],Neither single nor combined administration of VU0467154 with MK-801 altered serotonin utilization
same,potentiation of ACh response (calcium response),human M5 receptor,lack of a calcium response
same,potentiation of ACh response (calcium response),rat M1 receptor,lack of a calcium response
same,fraction unbound,[7],0.022
same,reversal of MK-801-induced increases in ambulatory episodes and vertical counts,wild-type mice [8],potently reversed
same,reversal of MK-801-mediated increase in stereotypic counts and decreases in resting time,wild-type mice [8],appeared to be less potent
same,effect on amphetamine-induced hyperlocomotion,M4 KO mice [9],had no effect on the time course of amphetamine-induced hyperlocomotion
same,mean reversal of AHL,"M4 KO mice [9]; 10 mg/kg IP, amphetamine […] SC",–6.6%
same,concentration at 2.5 h,"[10]; mean Cbrain, at 2.5 h postadministration",217 nM
same,concentration at 2.5 h,"[10]; mean Cbrain,u, 2.5 h, in vitro mouse fubrain 0.014",3 nM
same,effect on contextual fear conditioning,"wild-type mice [11]; VU0467154 alone, four-shock",had no effect on contextual fear conditioning
same,reversal of MK-801-induced deficits in the acquisition of contextual fear conditioning,wild-type mice [11]; pretreatment 3–10 mg/kg,dose-dependently reversed
